Calls of active or inactive are those of the source. No cut-off for these calls is given here.
Experiments:
[1] = Cytotoxicity against african green monkey BS-C-1 cells; assay type: cell-based; details: chlorocebus aethiops, bsc-1
Procedure, shortened: (§1)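 BSC-1 African green monkey kidney cells infected with Herpes simplex type 1 virus (ATCC VR 733); scored for inhibition of virus and for alteration of the host cells.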

Escherichia coli = experiment: Antibacterial activity against Escherichia coli assessed as inhibition zone at 1 mg/mL by paper disk assay; assay type: functional, organism-based
Procedure, shortened: (§2)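 Paper disk diffusion; 30 μL of a 1 mg/mL compound solution applied per disk; read-out as zone of inhibition. Panel run in parallel: bacteria E. coli, B. subtilis, P. aeruginosa; fungi C. albicans, T. mentagrophytes, A. resinae.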

Bacillus subtilis = experiment: Antibacterial activity against Bacillus subtilis assessed as inhibition zone at 1 mg/mL by paper disk assay; assay type: functional, organism-based; procedure, shortened: as §2
Pseudomonas aeruginosa = experiment: Antibacterial activity against Pseudomonas aeruginosa assessed as inhibition zone at 1 mg/mL by paper disk assay; assay type: functional, organism-based; procedure, shortened: as §2
Candida albicans = experiment: Antifungal activity against Candida albicans assessed as inhibition zone at 1 mg/mL by paper disk assay; assay type: functional, organism-based; procedure, shortened: as §2
[2] = test system: Trichophyton mentagrophytes; experiment: Antifungal activity against Trichophyton mentagrophytes assessed as inhibition zone at 1 mg/mL by paper disk assay; assay type: functional, organism-based; procedure, shortened: as §2
Amorphotheca resinae = experiment: Antifungal activity against Amorphotheca resinae assessed as inhibition zone at 1 mg/mL by paper disk assay; assay type: functional, organism-based; procedure, shortened: as §2
Human alphaherpesvirus 1 = experiment: Antiviral activity against herpes simplex virus type 1 ATCC VR 733 infected in african green monkey BS-C-1 cells; assay type: functional, organism-based; procedure, shortened: as §1
Poliovirus 1 = experiment: Antiviral activity against Poliovirus type 1 infected in african green monkey BS-C-1 cells; assay type: functional, organism-based
Procedure, shortened: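 Poliovirus type 1 (Pfizer vaccine strain) infecting African green monkey kidney BSC-1 cells; scored for inhibition of the virus and for alteration of the host cells.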

P388 = experiment: Cytotoxicity against mouse P388 cells; assay type: functional; details: read-out: ID50 (the source's name)

Row | Structure (SMILES) | Activity [1] | Activity (Escherichia coli) | Activity (Bacillus subtilis) | Activity (Pseudomonas aeruginosa) | Activity (Candida albicans) | Activity [2] | Activity (Amorphotheca resinae) | Activity (Human alphaherpesvirus 1) | Activity (Poliovirus 1) | IC50 (P388)
1 | CCCC(=O)N1CC[C@]23c4ccccc4N[C@H]4N(C)c5cccc6c5[C@]42CCN([C@H]6[C@@H]2OC2(C)C)[C@H]13 [COMMUNESIN H] | Non-toxic | inactive | inactive | inactive | inactive | inactive | inactive | inactive | inactive | > 12.5 µg/mL
2 | CCC(=O)N1CC[C@]23c4ccccc4N[C@H]4N(C)c5cccc6c5[C@]42CCN([C@H]6[C@@H]2OC2(C)C)[C@H]13 [COMMUNESIN G] | Non-toxic | inactive | inactive | inactive | inactive | inactive | inactive | inactive | inactive | > 12.5 µg/mL

— ChEMBL document CHEMBL1142588, “Communesins G and H, new alkaloids from the psychrotolerant fungus Penicillium rivulum” (J Nat Prod, 2005)
